This note sets out measurements from ChEMBL document CHEMBL1157819, “Almiramides A-C: discovery and development of a new class of leishmaniasis lead compounds” (J Med Chem, 2010).

Each structure is given as a SMILES string. ≈ marks a conversion by molar mass, not a printed value. Calls of active or inactive are those of the source. The calls are words filed in the database; no cut-off is given here. Non-standard residues stand in square brackets, D forms with d. Residues, ends and D or L forms follow the SMILES beside them. *: point of attachment. Octanoyl(2R-Me,7,8-dehydro) = C=CCCCC[C@@H](C)C(=O)*; Oct7ynoyl(2R-Me) = C#CCCCC[C@@H](C)C(=O)*; NMeY = CN[C@@H](Cc1ccc(O)cc1)C(=O)O; NMeF = CN[C@@H](Cc1ccccc1)C(=O)O; X1 = CC(=O)CCCC[C@@H](C)C(=O)*; Oct(7)enoyl = C=CCCCCCC(=O)*; Oct(7)ynoyl = C#CCCCCCC(=O)*; NMeV = CN[C@H](C(=O)O)C(C)C; X5 = C#CCCCCC(C)CC(C)C(=O)*; Hept6ynoyl = C#CCCCCC(=O)*; X3 = CCCCCC[C@@H](C)C(=O)*; X6 = C#CCCCC[C@H](C)C(=O)*; NMeA = CN[C@@H](C)C(=O)O; X4 = C=CCCCCC(=O)*; X2 = C=CCCCC(=O)* Where only a bound is given, the exact number is not on record here.

In data set [1] the test system is Vero. The experiment in a line: Cytotoxicity against african green monkey Vero cells by MTT assay. It is filed as cell-based. Particulars: Chlorocebus sabaeus. A digest of the protocol: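 Green monkey Vero kidney cells; cell proliferation read by MTT.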
For orientation: Tetrazolium assays rely on reduction of a dye to a coloured formazan, in cell work by metabolically active cells.

The subject of data set [2] is Leishmania donovani. Put plainly: Antileishmanial activity against Leishmania donovani by DNA fluorescence assay. It is filed as functional, organism-based.
A short description of data set [3]: Selectivity index, ratio of IC50 for african green monkey Vero cells to IC50 for Leishmania donovani. It is filed as toxicity, cell-based. Particulars: read-out: Ratio IC50.
Data set [4] relates to Trypanosoma cruzi. The experiment in a line: Antitrypanosomal activity against Trypanosoma cruzi Tulahuen infected in mouse 3T3 cells assessed as beta-galactosidase activity at 13.5 uM after 7 days by chagas bioassay. It is filed as functional, organism-based. To be noted: NIH3T3.
In data set [5] the test system is Plasmodium falciparum. The experiment in a line: Antimalarial activity against chloroquine-resistant Plasmodium falciparum W2 at 13.5 uM after 48 hrs by fluorometric method. It is filed as functional, organism-based.
Data set [6] relates to Leishmania donovani. The experiment in a line: Antileishmanial activity against Leishmania donovani at 10 ug/mL by DNA fluorescence assay. The data set is classed as functional, organism-based. A digest of the protocol: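 Leishmania donovani; parasite growth read by parasite DNA fluorescence, with amphotericin B as positive control.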
The subject of data set [7] is Leishmania donovani. Put plainly: Antileishmanial activity against Leishmania donovani at 13.4 uM by DNA fluorescence assay. The data set is classed as functional, organism-based.
For data set [8], the system named is Trypanosoma cruzi. The experiment in a line: Antitrypanosomal activity against Trypanosoma cruzi Tulahuen infected in mouse 3T3 cells assessed as beta-galactosidase activity after 7 days by chagas bioassay. To be noted: NIH3T3, 168 h.

The IC50 is the concentration that inhibits the measured activity by half. Regarding `C#CCCCCCC(=O)N(C)[C@H](C(=O)N(C)[C@H](C(=O)N(C)[C@H](C(=O)N(C)[C@@H](C)C(=O)N(C)[C@@H](Cc1ccccc1)C(=O)OC)C(C)C)C(C)C)C(C)C` ({Oct(7)ynoyl}-[NMeV][NMeV][NMeV][NMeA][NMeF]-OMe), the figures for the concentration for half-maximal inhibition (IC50) in data set [1] and in data set [2] were 27 µM and > 14 µM, respectively.

Regarding `C=CCCCC[C@@H](C)C(=O)N(C)[C@H](C(=O)N(C)[C@H](C(=O)N[C@H](C(=O)N(C)[C@@H](C)C(=O)N(C)[C@@H](Cc1ccccc1)C(N)=O)C(C)C)C(C)C)C(C)C` [ALMIRAMIDE C] ({Octanoyl(2R-Me,7,8-dehydro)}-[NMeV][NMeV]V[NMeA][NMeF]-NH2), the selectivity ratio in data set [3] amounted to 17.4. Besides, the IC50 in data set [1] was 33.1 µM; in data set [2], 1.9 µM. The outcome in data set [4] and in data set [5] was inactive.

As for `C=CCCCCCC(=O)N(C)[C@H](C(=O)N(C)[C@H](C(=O)N(C)[C@H](C(=O)N(C)[C@@H](C)C(=O)N(C)[C@@H](Cc1ccccc1)C(=O)O)C(C)C)C(C)C)C(C)C` ({Oct(7)enoyl}-[NMeV][NMeV][NMeV][NMeA][NMeF]-OH), in data set [3], the selectivity ratio worked out at 46.9. The 50% inhibitory concentration (IC50) in data set [1] turned out to be 192 µM; in data set [2], 4.1 µM.

In the case of `C=CCCCCC(=O)N(C)[C@H](C(=O)N(C)[C@H](C(=O)N(C)[C@H](C(=O)N(C)[C@@H](C)C(=O)N(C)[C@@H](Cc1ccccc1)C(=O)N(C)C)C(C)C)C(C)C)C(C)C` (X4-[NMeV][NMeV][NMeV][NMeA][NMeF]-NMe2), in data set [3], the selectivity ratio was 8.8. In addition, the concentration for half-maximal inhibition (IC50) in data set [1] came out at 13.8 µM; in data set [2], 2.7 µM.

On to `C=CCCCCC(=O)N(C)[C@H](C(=O)N(C)[C@H](C(=O)N(C)[C@H](C(=O)N(C)[C@@H](C)C(=O)N(C)[C@@H](Cc1ccccc1)C(=O)O)C(C)C)C(C)C)C(C)C` (X4-[NMeV][NMeV][NMeV][NMeA][NMeF]-OH), for which the IC50 in data set [1] was > 70 µM; in data set [2], > 14 µM.

Take `C#CCCCC[C@@H](C)C(=O)N(C)[C@H](C(=O)N(C)[C@H](C(=O)N(C)[C@H](C(=O)N(C)[C@@H](C)C(=O)N(C)[C@@H](Cc1ccccc1)C(=O)N(C)C)C(C)C)C(C)C)C(C)C` [PERMETHYLALMIRAMIDE B] ({Oct7ynoyl(2R-Me)}-[NMeV][NMeV][NMeV][NMeA][NMeF]-NMe2): the IC50 in data set [2] was 2.3 µM.

Consider `C#CCCCC[C@H](C)C(=O)N(C)[C@H](C(=O)N(C)[C@H](C(=O)N(C)[C@H](C(=O)N(C)[C@@H](Cc1ccccc1)C(N)=O)C(C)C)C(C)C)C(C)C` (X6-[NMeV][NMeV][NMeV][NMeF]-NH2), for which, in data set [6], the outcome was inactive.

`C[C@@H]1[C@H](O)[C@@H](C)/C=C/C=C/C=C/C=C/C=C/C=C/C=C/[C@H](O[C@@H]2O[C@H](C)[C@@H](O)[C@H](N)[C@@H]2O)C[C@@H]2O[C@](O)(C[C@@H](O)C[C@@H](O)[C@H](O)CC[C@@H](O)C[C@@H](O)CC(=O)O[C@H]1C)C[C@H](O)[C@H]2C(=O)O` [AMPHOTERICIN B]: the IC50 in data set [2] is 0.08 µg/mL.

Take `CCCCCC[C@@H](C)C(=O)N(C)[C@H](C(=O)N(C)[C@H](C(=O)N[C@H](C(=O)N(C)[C@@H](C)C(=O)N(C)[C@@H](Cc1ccccc1)C(N)=O)C(C)C)C(C)C)C(C)C` [TETRAHYDROALMIRAMIDE B] (X3-[NMeV][NMeV]V[NMeA][NMeF]-NH2): the half-inhibitory concentration (IC50) in data set [2] is > 13.7 µM. In addition, in data set [7], the result was inactive.

Regarding `C#CCCCCCC(=O)N(C)[C@H](C(=O)N(C)[C@H](C(=O)N(C)[C@H](C(=O)N(C)[C@@H](C)C(=O)N(C)[C@@H](Cc1ccccc1)C(=O)N(C)C)C(C)C)C(C)C)C(C)C` ({Oct(7)ynoyl}-[NMeV][NMeV][NMeV][NMeA][NMeF]-NMe2), the selectivity ratio in data set [3] was determined as 27. In addition, the half-inhibitory concentration (IC50) in data set [1] came out at 159 µM; in data set [2], 5.9 µM.

For the molecule `C#CCCCC[C@H](C)C(=O)N(C)[C@H](C(=O)N(C)[C@H](C(=O)N(C)[C@H](C(=O)N(C)[C@H](C(N)=O)C(C)C)C(C)C)C(C)C)C(C)C` (X6-[NMeV][NMeV][NMeV][NMeV]-NH2), the result in data set [6] was inactive.

As to `C=CCCCCC(=O)N(C)[C@H](C(=O)N(C)[C@H](C(=O)N(C)[C@H](C(=O)N(C)[C@@H](C)C(=O)N(C)[C@@H](Cc1ccccc1)C(=O)OC)C(C)C)C(C)C)C(C)C` (X4-[NMeV][NMeV][NMeV][NMeA][NMeF]-OMe), the values for the IC50 in data set [1] and in data set [2] were 24.7 µM and > 14 µM, respectively.

As to `C#CCCCCC(=O)N(C)[C@H](C(=O)N(C)[C@H](C(=O)N(C)[C@H](C(=O)N(C)[C@@H](C)C(=O)N(C)[C@@H](Cc1ccccc1)C(=O)N(C)C)C(C)C)C(C)C)C(C)C` (Hept6ynoyl-[NMeV][NMeV][NMeV][NMeA][NMeF]-NMe2), the selectivity ratio in data set [3] was found to be 50.2. For the same molecule, the values for the concentration for half-maximal inhibition (IC50) in data set [1] and in data set [2] were 156 µM and 3.1 µM, respectively.

For the molecule `C#CCCCC[C@@H](C)C(=O)N(C)[C@H](C(=O)N(C)[C@H](C(=O)N[C@H](C(=O)N(C)[C@@H](C)C(=O)N(C)[C@@H](Cc1ccccc1)C(N)=O)C(C)C)C(C)C)C(C)C` [ALMIRAMIDE B] ({Oct7ynoyl(2R-Me)}-[NMeV][NMeV]V[NMeA][NMeF]-NH2), the selectivity ratio in data set [3] is 21.8. The concentration for half-maximal inhibition (IC50) in data set [1] turned out to be 52.3 µM; in data set [2], 2.4 µM. For the same molecule, the outcome in data set [4] and in data set [5] was inactive.

Consider `C#CCCCCC(=O)N(C)[C@H](C(=O)N(C)[C@H](C(=O)N(C)[C@H](C(=O)N(C)[C@@H](C)C(=O)N(C)[C@@H](Cc1ccccc1)C(=O)O)C(C)C)C(C)C)C(C)C` (Hept6ynoyl-[NMeV][NMeV][NMeV][NMeA][NMeF]-OH), for which the selectivity ratio in data set [3] is 50.2. The IC50 in data set [1] came out at 281 µM; in data set [2], 5.6 µM.

For the molecule `C#CCCCCC(=O)N(C)[C@H](C(=O)N(C)[C@H](C(=O)N(C)[C@H](C(=O)N(C)[C@@H](C)C(=O)N(C)[C@@H](Cc1ccccc1)C(=O)OC)C(C)C)C(C)C)C(C)C` (Hept6ynoyl-[NMeV][NMeV][NMeV][NMeA][NMeF]-OMe), the results for the IC50 in data set [1] and in data set [2] were 41.4 µM and > 14 µM, respectively.

In data set [2], `C#CCCCC[C@@H](C)C(=O)N(C)[C@H](C(=O)N(C)[C@H](C(=O)N(C)[C@H](C(=O)N(C)[C@@H](C)C(=O)N(C)[C@@H](Cc1ccccc1)C(N)=O)C(C)C)C(C)C)C(C)C` [MONOMETHYLALMIRAMIDE B] ({Oct7ynoyl(2R-Me)}-[NMeV][NMeV][NMeV][NMeA][NMeF]-NH2) displayed an IC50 of 1.6 µM.

Take `C=CCCCC(=O)N(C)[C@H](C(=O)N(C)[C@H](C(=O)N(C)[C@H](C(=O)N(C)[C@@H](C)C(=O)N(C)[C@@H](Cc1ccccc1)C(=O)N(C)C)C(C)C)C(C)C)C(C)C` (X2-[NMeV][NMeV][NMeV][NMeA][NMeF]-NMe2): the selectivity ratio in data set [3] amounted to 13.9. Further, the 50% inhibitory concentration (IC50) in data set [1] is 93.1 µM; in data set [2], 6.7 µM.

In the case of `C#CCCCCC(C)CC(C)C(=O)N(C)[C@@H](Cc1ccccc1)C(=O)N[C@@H](C)C(=O)N(C)[C@@H](C)C(=O)N(C)[C@@H](Cc1ccc(OC)cc1)C(N)=O` (stereo not given in full) (X5-[NMeF]A[NMeA][NMeY](Me)-NH2), in data set [6], the outcome was inactive.

Regarding `C#CCCCC[C@H](C)C(=O)N(C)[C@@H](Cc1ccccc1)C(=O)N[C@@H](C)C(=O)N(C)[C@@H](C)C(=O)N(C)[C@@H](Cc1ccc(OC)cc1)C(N)=O` (X6-[NMeF]A[NMeA][NMeY](Me)-NH2), in data set [6], the result was inactive.

On to `C=CCCCCCC(=O)N(C)[C@H](C(=O)N(C)[C@H](C(=O)N(C)[C@H](C(=O)N(C)[C@@H](C)C(=O)N(C)[C@@H](Cc1ccccc1)C(=O)OC)C(C)C)C(C)C)C(C)C` ({Oct(7)enoyl}-[NMeV][NMeV][NMeV][NMeA][NMeF]-OMe), for which the IC50 was 18.8 µM in data set [1] and > 14 µM in data set [2].

For `C#CCCCCCC(=O)N(C)[C@H](C(=O)N(C)[C@H](C(=O)N(C)[C@H](C(=O)N(C)[C@@H](C)C(=O)N(C)[C@@H](Cc1ccccc1)C(=O)O)C(C)C)C(C)C)C(C)C` ({Oct(7)ynoyl}-[NMeV][NMeV][NMeV][NMeA][NMeF]-OH), the IC50 in data set [1] was > 68.9 µM; in data set [2] it was > 14 µM.

On to `CC1CS(=O)(=O)CCN1/N=C/c1ccc([N+](=O)[O-])o1` (stereo not given) [NIFURTIMOX], for which the IC50 in data set [8] was determined as 3 µg/mL (≈ 10.4 µM).

As for `CC(=O)CCCC[C@@H](C)C(=O)N(C)[C@H](C(=O)N(C)[C@H](C(=O)N[C@H](C(=O)N(C)[C@@H](C)C(=O)N(C)[C@@H](Cc1ccccc1)C(N)=O)C(C)C)C(C)C)C(C)C` [ALMIRAMIDE A] (X1-[NMeV][NMeV]V[NMeA][NMeF]-NH2), the IC50 in data set [1] was 113 µM; in data set [2], > 13.5 µM. Moreover, the result in data set [4] and in data set [5] was inactive.

Consider `CCCCCCCCCCCCCCCCOP(=O)([O-])OCC[N+](C)(C)C` [MILTEFOSINE], for which, in data set [2], the IC50 was 0.5 µM.
